Converted amounts (≈) assume the structure as drawn. The source made the active and inactive calls. No cut-off for these calls is given here.

Format in all cases: functional
Assay [1] relates to Candida albicans. As to the kind of experiment: Antimicrobial activity against Candida albicans 3471 at 35 degC after 48 hrs by CLSI method based antimicrobial assay. As to conditions: Candida albicans, 3471, 48 h; for MFC: read-out: MFC99.9. Put shortly: (§1)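 Broth microdilution following CLSI guidelines over 256 to 1 µg/mL. MIC90 is the lowest concentration completely inhibiting growth. For MFC, 0.1 mL from each tube spread on agar and CFU counted after 48 h at 35 °C; MFC is lowest concentration killing 99.9% of inoculum. MFC/MIC ratio calculated: […], ≤4 as fungicidal.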

Assay [2] relates to Aspergillus niger. Briefly: Antimicrobial activity against Aspergillus niger 545 at 35 degC after 48 hrs by CLSI method based antimicrobial assay. As to conditions: Aspergillus niger, 545, 48 h; for MFC: read-out: MFC99.9. Put shortly: as §1
In assay [3] the test system is Bacillus subtilis. Briefly: Antimicrobial activity against Bacillus subtilis 2250 at 35 degC after 18 to 24 hrs by NCCLS method based antimicrobial assay.
Assay [4] deals with Staphylococcus aureus. Briefly: Antimicrobial activity against Staphylococcus aureus 2079 at 35 degC after 18 to 24 hrs by NCCLS method based antimicrobial assay.
Assay [5] relates to Candida albicans. As to the kind of experiment: Ratio of MFC99.9 to MIC90 for Candida albicans 3471 at 35 degC after 48 hrs by CLSI method based antimicrobial assay. The essentials:
as §1

Assay [6] concerns Bacillus subtilis. As to the kind of experiment: Antimicrobial activity against Bacillus subtilis 2250 at 128 ug/disc at 35 degC after 24 hrs by agar-well diffusion assay. Put shortly:
(§2)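 Agar-well diffusion: 24 h bacterial cultures adjusted to 0.5 McFarland (1.5 × 10⁸ CFU/mL) and mixed into molten Mueller-Hinton agar before pouring. 6 mm wells punched and each filled with 50 µL of compound stock or control. Plates incubated 35 °C for 24 h. Zone of growth inhibition diameter measured with vernier caliper.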

The subject of assay [7] is Candida albicans. Briefly: Antimicrobial activity against Candida albicans 3471 at 128 ug/disc at 37 degC after 24 to 72 hrs by agar-well diffusion assay. As to conditions: read-out: DIZ. Put shortly: (§3)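 Potato dextrose agar base plates overlaid with seeded agar cooled to 40 °C and inoculated with spores from 10-day cultures, final 1 × 10⁶ spores/mL. Compounds dissolved in DMSO at 128 µg/mL and applied on 6 mm filter-paper discs placed on chilled seeded medium. Nystatin positive control, DMSO negative control. Incubation 24–72 h at 37 °C. Inhibition zone diameter read by vernier caliper.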

For assay [8], the system named is Aspergillus niger. As to the kind of experiment: Antimicrobial activity against Aspergillus niger 545 at 128 ug/disc at 37 degC after 24 to 72 hrs by agar-well diffusion assay. To be noted: read-out: DIZ. The essentials: as §3
The test system of assay [9] is Pseudomonas aeruginosa. As to the kind of experiment: Antimicrobial activity against Pseudomonas aeruginosa 2036 at 128 ug/disc at 35 degC after 24 hrs by agar-well diffusion assay. To be noted: Pseudomonas aeruginosa, 2036, 24 h; read-out: DIZ. Put shortly: as §2
Assay [10] deals with Escherichia coli. Briefly: Antimicrobial activity against Escherichia coli 2109 at 128 ug/disc at 35 degC after 24 hrs by agar-well diffusion assay. The essentials: as §2
Assay [11] has as its system Escherichia coli. Briefly: Antimicrobial activity against Escherichia coli 2109 at 35 degC after 18 to 24 hrs by NCCLS method based antimicrobial assay.
Assay [12] deals with Aspergillus niger. As to the kind of experiment: Ratio of MFC99.9 to MIC90 for Aspergillus niger 545 at 35 degC after 48 hrs by CLSI method based antimicrobial assay. Put shortly: as §1
Assay [13] relates to Pseudomonas aeruginosa. Briefly: Antimicrobial activity against Pseudomonas aeruginosa 2036 at 35 degC after 18 to 24 hrs by NCCLS method based antimicrobial assay. To be noted: for MBC: read-out: MBC99.9.
In assay [14] the test system is Staphylococcus aureus. Briefly: Antimicrobial activity against Staphylococcus aureus 2079 at 128 ug/disc at 35 degC after 24 hrs by agar-well diffusion assay. The essentials: as §2

On to `O=[N+]([O-])c1ccc(/C(Cn2nnc3ccccc32)=N\Nc2nc(-c3ccc(F)cc3)cs2)cc1`, for which the MIC came to 128 µg/mL (≈ 270 µM) with Candida albicans [1], 32 µg/mL (≈ 67.6 µM) against Aspergillus niger [2], 32 µg/mL (≈ 67.6 µM) in the assay on Staphylococcus aureus [4] and 32 µg/mL (≈ 67.6 µM) with Pseudomonas aeruginosa [13]. Moreover, the MFC in the assay on Candida albicans [1] amounted to 256 µg/mL (≈ 541 µM); in the assay on Aspergillus niger [2], 64 µg/mL (≈ 135 µM). The MBC99.9 result in the assay with Bacillus subtilis [3] and with Escherichia coli [11] was “inactive” in each case. In addition, the MIC entry in the assay on Bacillus subtilis [3] and in the assay on Escherichia coli [11] was “inactive” throughout. Also, the MBC worked out at 64 µg/mL (≈ 135 µM) in the assay on Staphylococcus aureus [4] (read-out: MBC99.9) and 32 µg/mL (≈ 67.6 µM) in the assay with Pseudomonas aeruginosa [13]. The Ratio with Candida albicans [5] and in the assay on Aspergillus niger [12] was 2 each time. In addition, the “diameter of the inhibition zone (DIZ)” value in the assay on Bacillus subtilis [6] and with Escherichia coli [10] was “inactive” each time. Also, the zone of inhibition at 128 µg/disc came to 12.2 mm in the assay on Candida albicans [7]; 17.8 mm in the assay on Aspergillus niger [8]; 20.7 mm with Pseudomonas aeruginosa [9]; 26.5 mm in the assay on Staphylococcus aureus [14] (Staphylococcus aureus, 2079, 24 h, read-out: DIZ).
With `Fc1ccc(-c2csc(N/N=C(/Cn3nnc4ccccc43)c3ccc(Br)cc3)n2)cc1`, the minimal inhibitory concentration (MIC) against Candida albicans [1] is 32 µg/mL (≈ 63.1 µM); with Aspergillus niger [2] it was 32 µg/mL (≈ 63.1 µM); against Escherichia coli [11] it was 128 µg/mL (≈ 252 µM); against Pseudomonas aeruginosa [13] it was 32 µg/mL (≈ 63.1 µM). Also, the MFC in the assay on Candida albicans [1] was 128 µg/mL (≈ 252 µM); in the assay with Aspergillus niger [2], 64 µg/mL (≈ 126 µM). Besides, the MBC99.9 result in the assay on Bacillus subtilis [3] and in the assay with Staphylococcus aureus [4] was “inactive” each time. Also, the MIC entry in the assay with Bacillus subtilis [3] and in the assay on Staphylococcus aureus [4] was “inactive” in each case. The figures for the Ratio with Candida albicans [5] and with Aspergillus niger [12] were 4 and 2, respectively. In addition, the “diameter of the inhibition zone (DIZ)” value with Bacillus subtilis [6] and in the assay on Staphylococcus aureus [14] was “inactive” each time. The zone of inhibition at 128 µg/disc with Candida albicans [7] was determined as 16.8 mm; in the assay on Aspergillus niger [8], 17.6 mm; in the assay with Pseudomonas aeruginosa [9] it was 19.8 mm; in the assay with Escherichia coli [10] (Escherichia coli, 2109, 24 h, read-out: DIZ), 18.7 mm. Further, the figures for the MBC in the assay on Escherichia coli [11] (read-out: MBC99.9) and with Pseudomonas aeruginosa [13] were 128 µg/mL (≈ 252 µM) and 64 µg/mL (≈ 126 µM), respectively.

Source of the values: ChEMBL document CHEMBL2021913, “Synthesis and biological evaluation of some novel thiazole substituted benzotriazole derivatives” (2012).
